Measurements from ChEMBL document CHEMBL5329221, “A covalent fragment-based strategy targeting a novel cysteine to inhibit activity of mutant EGFR kinase” (RSC Med Chem, 2023).
Calls of active or inactive are those of the source. The rule behind the calls is not given here.

How the values were obtained:
[1] = system: Epidermal growth factor receptor (Homo sapiens), P00533 [T790M,L858R,C797S,E865A,E866A,K867A]; assay: Binding affinity to N-terminal His6-tagged human EGFR T790M/L858R/C797S/E865A/E866A/K867A mutant expressed in Sf9 cells at pH 7.4 assessed as covalent adduct formation incubated for 1 hrs by TOF-MS analysis
[2] = molecular target: Epidermal growth factor receptor (Homo sapiens) (UniProt P00533); assay: Binding affinity to N-terminal twin Strep-tagged human wild type EGFR (694 to 1022 residues) expressed in Sf9 cells at pH 7.4 assessed as covalent adduct formation preincubated with maleimide followed by compound addition and measured after 1 hrs by TOF-MS analysis
[3] = system: Epidermal growth factor receptor (Homo sapiens), P00533 [T790M,L858R,C797S,E865A,E866A,K867A]; assay: Binding affinity to N-terminal His6-tagged human EGFR T790M/L858R/C797S/E865A/E866A/K867A mutant expressed in Sf9 cells at pH 7.4 incubated for 1 hrs by TOF-MS analysis
[4] = system: Epidermal growth factor receptor (Homo sapiens), P00533 [T790M,L858R,E865A,E866A,K867A]; assay: Binding affinity to N-terminal His6-tagged human EGFR T790M/L858R/E865A/E866A/K867A mutant expressed in Sf9 cells at pH 7.4 assessed as covalent adduct formation incubated for 1 hrs by TOF-MS analysis
[5] = system: Epidermal growth factor receptor (Homo sapiens), P00533 [T790M,L858R,E865A,E866A,K867A]; assay: Binding affinity to N-terminal His6-tagged human EGFR T790M/L858R/E865A/E866A/K867A mutant expressed in Sf9 cells at pH 7.4 assessed as covalent adduct formation preincubated with nazartinib followed by compound addition and measured after 1 hrs by TOF-MS analysis
[6] = molecular target: Epidermal growth factor receptor (Homo sapiens, UniProt P00533, C797S/L858R/T790M); assay: Inhibition of N-terminal His6-tagged human EGFR L858R/T790M/C797S mutant expressed in Sf9 cells assessed as decrease in substrate phosphorylation using Ulight-JAK1 peptide as substrate incubated for 1.5 hrs in presence of ATP by TR-FRET based LANCE Ultra kinase assay
Method in brief: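 LANCE Ultra TR-FRET assay with 0.25 nM EGFR_TM, 1 µM ATP, 50 nM ULight-JAK1 peptide, 50 mM HEPES pH 7.5, 10 mM MgCl2, 5 mM MnCl2, 1 mM DTT, 0.015% Brij35, 5% DMSO, 1.5 h at 23°C. EDTA stop, Eu-anti-pTyr PT66, 1 h. Signal is the 665/620 nm ratio, normalised to no-protein controls. IC50 from a four-parameter fit, otherwise % inhibition at the top concentration.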

[7] = system: Epidermal growth factor receptor (Homo sapiens), P00533 [L858R,T790M,C797S]; assay: Inhibition of N-terminal His6-tagged human EGFR L858R/T790M/C797S mutant expressed in Sf9 cells assessed as decrease in substrate phosphorylation using Ulight-JAK1 peptide as substrate at 500 uMincubated for 1.5 hrs in presence of ATP by TR-FRET based LANCE Ultra kinase assay

| Activity [1] | Activity [2] | Activity [3] | Activity [4] | Activity [5] | IC50 [6] | inhibition [7] | Compound |
| --- | --- | --- | --- | --- | --- | --- | --- |
| Active | inactive | Active | Active | inactive |  |  | C=CC(=O)Nc1cc2ccccn2n1 |
|  |  |  |  |  | 9 µM |  | C=CC(=O)Nc1cc(-c2cn(C)c3ccccc23)ccn1 |
| Active |  |  | Active |  |  |  | C=CC(=O)Nc1ccc[nH]c1=O |
| Active |  |  | Active |  |  |  | C=CC(=O)Nc1cc(N(C)C)n2nc(C)cc2n1 |
| Active |  |  | Active |  |  |  | C=CC(=O)Nc1ccc2c(C)n(C)nc2c1 |
|  |  |  |  |  | 32 µM |  | C=CC(=O)Nc1cc(-c2ccccc2)ccn1 |
| Active | inactive | Active | Active | inactive | > 500 µM | 52.3% | C=CC(=O)Nc1ccccn1 |
| Active |  |  | Active |  |  |  | C=CC(=O)Nc1cccc(C(C)=O)c1 |
| Active |  |  | Active |  |  |  | C=CC(=O)Nc1cccc(O)c1 |
| Active |  |  | Active |  |  |  | C=CC(=O)Nc1cccc(NC(C)=O)n1 |
| Active | inactive | Active | Active | inactive |  |  | C=CC(=O)Nc1ccc2cccnc2c1 |
| Active |  |  | Active |  |  |  | C=CC(=O)Nc1cccc2c1ncn2C |
